Test results: the RNAGym collection of RNA variant scans (doi:10.1126/science.aae0568)
Fewer inactive variants are shown than the library holds.

B1: tRNA (parent)
chain: GUUCCGUUGGCGUAAUGGUAACGCGUCUCCCUCCUAAGGAGAAGACUGCGGGUUCGAGUCCCGUACGGAACG

Variants of: B1
Assay: yeast fitness relative to wild type (ratio to wild type); higher = fitter; tRNA-Arg(CCU), competitive growth, 37 C, YPD
Procedure, shortened: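 Amplicons of the tRNA-Arg(CCU) gene were sequenced, 100-nucleotide paired-end, from the start population and from each end population of a pooled yeast competition. The competition, in six parallel replicates, lasted 24 hours in YPD at 37°C. Fitness relative to wild type was calculated from changes in genotype frequencies. Genotypes had to have ≥ 100 starting reads, and estimates < 0.5 were set to 0.5.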
For GUUCCGCUGGCGUAAUGGUAACGCGGCUCCCUCCUCAGGAGAAGACUGCCGGUUCGAGUCCCGUACGGAACG [U7C U26G A36C G50C], the yeast fitness was 0.781.
With GUUCCGCAGGCGUAAUGGUAACACGUCUCCCUCCUAAGGAGAAGACUGCGGGUUCGAGUCCCGUACGGAACG [U7C U8A G23A] the yeast fitness was ≤ 0.5.
For GUUCCGCUGGCGCAAUGGUAACGCGUCUCCCUCCUAAGGAGAAGACUGCGGGUUCGAGUCCCGUACGGAACG [U7C U13C], the yeast fitness was 0.836.
With GUUCCGCUGGCGUAAUGGUAACGCGACUCCCUCCUAAGGAGAAGACUGCGGGUCCGAGUCCCGUACGGAACG [U7C U26A U54C] the yeast fitness was ≤ 0.5.
In the case of GUUCCGCCGGCGUAAUGGUAUCGCGUCUCCCUCCUUCGGAGAAGACUGCGGGUUCGAGUCCCGUACGGAACG [U7C U8C A21U A36U A37C], the yeast fitness is reported as ≤ 0.5.
With GUUCCGCUGGCGUAAUGGUAACGCGUCUCCCUCCUAAGGAGAAGACUGCGGGUUCGAGUCCCAUACGGAACG [U7C G63A] the yeast fitness was 0.856.
In the case of GUUCCGCUGGCGUAAAGGUAACGCGUCUCCCUCCUAAGGAGAAGACUGCGGGUUCGAGUCCCGUACGGAACG [U7C U16A], the yeast fitness is reported as 0.812.
In the case of GUUCCGCUGGCGUAAUGGUAACGCGCCUCCCUCCUAAGGAGAAGACUGCGGGAUCGAGUCCCGUACGGAACG [U7C U26C U53A], the yeast fitness is reported as ≤ 0.5.
In the case of GUUCCGCCGGCGUAAUGGUAACGCGGCUCCCUCCUAAGGAGAAGACUGCGGGUUCGAGUCCCGUACGGAACG [U7C U8C U26G], the yeast fitness is reported as ≤ 0.5.
In the case of GUUCCGCUGGCGUAAUGGUAACGCGUCUCCCUCCUAAGGAGAAGACUGCGGGUUCGAGUCCCGUACAGAUCG [U7C G67A A70U], the yeast fitness is reported as ≤ 0.5.
Work on GUUCCGCUGGCGUAAUGGUAACGCGUCACCCUCCUAAGGAGAAGACUGCGGGUUCGAGUCCCGUACGGAACG [U7C U28A] yielded a yeast fitness of 0.845.
Work on GUUCCGCUGGCGUAAUGGCAACGCGUCUCCCUCUUAAGGAGAAGACUGCGGAUUCGAGACCCGUACGGAACG [U7C U19C C34U G52A U59A] yielded a yeast fitness of 0.678.
For GUUCCGCUGGCGUAAAGGUAACGGGUCUCCCUCCUAAGGACAAGACUGCGGGUUCGAGUCCCGUACGGAACG [U7C U16A C24G G41C], the yeast fitness was ≤ 0.5.
For GUUCCGCUGGCGUAAGAGUAACGCGUCUCCCUCCUAAGGAGAAGACUGUGGGUUCGAGCCCAGUACGGAACG [U7C U16G G17A C49U U59C C62A], the yeast fitness was ≤ 0.5.
GUUCCGCUGGCGUAAUGGUAACGCGUCUCCCUCCUAAGGAGAAGACUGCGGGUUCGAGUCCCGUACGUAACG [U7C G68U] showed a yeast fitness of 0.674.
In the case of GUUCCGCUGGCGUAAUGGUAACGCGCCUCCCUCCUGAGGAGGAGACUCCGGGUUCGAGUCCCGUCCGGAACG [U7C U26C A36G A42G G48C A65C], the yeast fitness is reported as ≤ 0.5.
GUUCCGCUGGCGUAAGAGUAACGCGUCUCCCUCCUAAGGAGAAGACUGUGGGUUCGAGUCCAGUACGGAACG [U7C U16G G17A C49U C62A] gave a yeast fitness of 0.506.
For GUUCCGCUGGCGGAAUGGUAACGCGUCUCUCUCCUAAGGAGAAGACUGCGGGUUCGAGUCCCGUACGGAACG [U7C U13G C30U], the yeast fitness was ≤ 0.5.
GUUCCGCUGGCGUAAUGGUAACGCGUCUCCCUCCUAAGGAGAAGACUGCGGGUUCGAGUCCCGUACAGCACG [U7C G67A A69C] showed a yeast fitness of 0.534.
With GUUCCGCUGGCGUAAAGGUAACGCGUCUCCCUCCUAAGGACAAGACUGCGGGUCCGAGUCCCGUAUGGAACG [U7C U16A G41C U54C C66U] the yeast fitness was ≤ 0.5.
Variant GUUCCGCUGGCGUAAAGGUAACGCGUCUCCUUCCUAAGGAGACGACUGCGGGUUCGAGUCCCGUACGGAACG [U7C U16A C31U A43C] has a yeast fitness of 0.722.
For GUUCCGCUGGCGCAAUGGUAACGUGUCUCCCUCCUAAGGAGAAGACUGUGGGUUCGAGUCCCGUACGGAACG [U7C U13C C24U C49U], the yeast fitness was ≤ 0.5.
With GUUCCGCUGGCGUAAUGGUAACGCGUCUCCCUCCUAAGGAGAAGACUGCGGGUUCGAAUCCCGUACAGAACG [U7C G58A G67A] the yeast fitness was 0.62.
GUUCCGCGGGCGUAAUGGUAACGCGUCUCCCUCCUAAGGAGAAGACUGCGGGUUCGAGUCCCGUACGGAACG [U7C U8G] gave a yeast fitness of 0.697.
For GUUCCGCCGGCGUAAUGGUAACGCGUCUCCCUCCUAAGGAGAAGACUGCGGGUUCGAGUCCCGUACGGAACG [U7C U8C], the yeast fitness was 0.976.
GUUCCGCUGGCGUAAUGGAAACGCGUCUCCUUCCUAAGGAGAAGACUGUGGGUUCGAGUCCCGUACGGAACG [U7C U19A C31U C49U] showed a yeast fitness of 0.678.
For GUUCCGCUGGCGUAACGGUAACGCGUCUUCCUCCUAAGGAGAAGACUGCGGGUUCGAGUCCCGUACGGAACG [U7C U16C C29U], the yeast fitness was ≤ 0.5.
Work on GUUCCGCUGGCGGAAUGGUAACGCGUCUCUCUCCUAAGGAGAAGACUGCGGGUUCGAGUCCCGUUCGGAACG [U7C U13G C30U A65U] yielded a yeast fitness of 0.619.
Variant GUUCCGCUGGCGUAAUGGUAACGCGUCUCCCUCCUAAGGAGAAGACUGCGGGUUCGACUCCCGUACGGAACG [U7C G58C] has a yeast fitness of 0.781.
For GUUCCGCGGGCGUAAUGGUAACGCGUAUCCCUCCUAAGGAGAAGACUGCGGGUUCGAGUCCCGUACGGUACG [U7C U8G C27A A69U], the yeast fitness was ≤ 0.5.
With GUUCCGCUGGCGUAAUGGUAACGCGCCUCCGUCCCAAGGAGAAGAAUGCGGGUUCGAGUCCCGUAAGGAACG [U7C U26C C31G U35C C46A C66A] the yeast fitness was ≤ 0.5.
In the case of GUUCCGCAGGCGUAAUGGUAACGGGUCUCCCUCCUAAGGAGAAGACUGCGGGUUCGAGUCCCGCACGGAACG [U7C U8A C24G U64C], the yeast fitness is reported as ≤ 0.5.
With GUUCCGCUGGCGUAAUGGAAACGCGUCUACCUCCUAAGGAGAAGACUGCGGGUUCGAGUCCCGUACGGAACG [U7C U19A C29A] the yeast fitness was ≤ 0.5.
In the case of GUUCCGCUGGCGUAAUGGUAACGCGUCUCCCUCCUAAGGAGAAGACUGCGGGUUCGAGUCCCGUACCGAACG [U7C G67C], the yeast fitness is reported as 0.951.
With GUUCCGCUGGCGUAAGGGUGACGCGCCUCCCUCCUAAGGAGAAGACUGGGGGUUCGAGUCCCGUACGGAACG [U7C U16G A20G U26C C49G] the yeast fitness was ≤ 0.5.
For GUUCCGCUGGCGUAAGGGUAACGCGUCACCCUCCUAAGGAGAAGACUGCGGGUUCGAGUCCCGUACGGAACG [U7C U16G U28A], the yeast fitness was ≤ 0.5.
In the case of GUUCCGCUGGCGUAAUGGUAACGCGCCUCCCUCCUAAGGACAAGAAUGCGGGUUCGAGUCCCGUACGGAACG [U7C U26C G41C C46A], the yeast fitness is reported as ≤ 0.5.
In the case of GUUCCGCUGGCGUAAUGGUAACGCGGCUCCCUCCUAAGGAGAAGACUGCGGGUUCGUGUCCCGUAUGGAACG [U7C U26G A57U C66U], the yeast fitness is reported as ≤ 0.5.
